Results as given in ChEMBL document CHEMBL1123369, “Synthesis and structure-activity relationships of new arylfluoronaphthyridine antibacterial agents” (1986).
≈ marks a conversion by molar mass, not a printed value.

Legend:
Type in all cases: functional
Acinetobacter sp. = assay: In vitro antibacterial activity against Acinetobacter species CMX669
In short: (§1)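 Twofold agar dilution in brain-heart infusion agar, test range 200 to 0.005 µg/mL, made from a 2000 µg/mL stock. Organisms grown overnight in BHI broth at 36 °C. About 10⁴ organisms inoculated per plate, then incubated 18 h at 36 °C. MIC taken as the lowest concentration giving no visible growth.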

Escherichia coli = assay: In vitro antibacterial activity against Escherichia coli Juhl; in short: as §1
Klebsiella aerogenes = assay: In vitro antibacterial activity against Enterobacter aerogenes ATCC 13048; in short: as §1
Klebsiella pneumoniae = assay: In vitro antibacterial activity against Klebsiella pneumoniae 8045; in short: as §1
Mus musculus [1] = assay: In vivo dose(po) inhibiting systemic infections caused by Escherichia coli Juhl in mice.
In short: (§2)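 CF-1 female mice, about 20 g. Infected ip with 0.5 mL of an 18-h BHI culture diluted in 5% hog gastric mucin to 100× LD₅₀. LD₅₀ set by 10-fold dilutions (Reed–Muench, day 6). Compound given in water or dilute NaOH, sc or po, total dose split at 1 and 5 h post-infection. At least 3 dose levels, 10 mice each. Deaths followed 6 days. ED₅₀ from day-6 cumulative mortality by trimmed Logit, with 95% confidence limits.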

Mus musculus [2] = assay: In vivo dose(po) inhibiting systemic infections caused by Pseudomonas aeruginosa 5007 in mice.; in short: as §2
Mus musculus [3] = assay: In vivo dose(po) inhibiting systemic infections caused by Staphylococcus aureus NCTC 10649 in mice.; in short: as §2
Mus musculus [4] = assay: In vivo dose(sc) inhibiting systemic infections caused by Pseudomonas aeruginosa 5007 in mice.; in short: as §2
Mus musculus [5] = assay: In vivo dose(sc) inhibiting systemic infections caused by Staphylococcus aureus NCTC 10649 in mice.; in short: as §2
Mus musculus [6] = assay: In vivo antibacterial activity against systemic infection caused by Escherichia coli Juhl in mice.; in short: as §2
Mus musculus [7] = assay: In vivo antibacterial activity against systemic infection caused by Pseudomonas aeruginosa 5007 in mice.; in short: as §2
Mus musculus [8] = assay: In vivo antibacterial activity against systemic infection caused by Staphylococcus aureus NCTC 10649 in mice.; in short: as §2
Pseudomonas aeruginosa [9] = assay: In vitro antibacterial activity against Pseudomonas aeruginosa 5007; in short: as §1
Pseudomonas aeruginosa [10] = assay: In vitro antibacterial activity against Pseudomonas aeruginosa K799/WT; in short: as §1
Streptococcus pyogenes = assay: In vitro antibacterial activity against Streptococcus pyogenes 930; in short: as §1
Staphylococcus aureus [11] = assay: In vitro antibacterial activity against Staphylococcus aureus ATCC 6538P; in short: as §1
Enterococcus faecium = assay: In vitro antibacterial activity against Streptococcus faecium ATCC 8043; in short: as §1
Staphylococcus aureus [12] = assay: In vitro antibacterial activity against Staphylococcus aureus CMX 686B; in short: as §1
[13] = system: Staphylococcus epidermidis; assay: In vitro antibacterial activity against Staphylococcus epidermidis 3519; in short: as §1
Mus musculus [14] = assay: In vivo dose(sc) inhibiting systemic infections caused by Escherichia coli Juhl in mice.; in short: as §2
Pseudomonas aeruginosa [15] = assay: compound was evaluated in vitro for the antibacterial activity against Pseudomonas aeruginosa 5007; in short: as §1

| SMILES | MIC (Acinetobacter sp.) | MIC (Escherichia coli) | MIC (Klebsiella aerogenes) | MIC (Klebsiella pneumoniae) | MIC (Pseudomonas aeruginosa [9]) | MIC (Pseudomonas aeruginosa [10]) | MIC (Streptococcus pyogenes) | MIC (Staphylococcus aureus [11]) | MIC (Enterococcus faecium) | MIC (Staphylococcus aureus [12]) | MIC [13] | further results |
| --- | --- | --- | --- | --- | --- | --- | --- | --- | --- | --- | --- | --- |
| CCn1cc(C(=O)O)c(=O)c2cc(F)c(N3CCNCC3)cc21 [NORFLOXACIN] | 6.2 µg/mL (≈ 19.4 µM) | 0.1 µg/mL (≈ 0.313 µM) | 0.2 µg/mL (≈ 0.626 µM) | 0.1 µg/mL (≈ 0.313 µM) | 0.39 µg/mL (≈ 1.22 µM) | 0.39 µg/mL (≈ 1.22 µM) | 3.1 µg/mL (≈ 9.71 µM) | 0.78 µg/mL (≈ 2.44 µM) | 0.78 µg/mL (≈ 2.44 µM) | 0.78 µg/mL (≈ 2.44 µM) | 1.56 µg/mL (≈ 4.89 µM) |  |
| CC1CN(c2nc3c(cc2F)c(=O)c(C(=O)O)cn3-c2ccc(F)cc2F)CCN1 (centres undefined) | 0.39 µg/mL (≈ 0.932 µM) | 0.1 µg/mL (≈ 0.239 µM) | 3.1 µg/mL (≈ 7.41 µM) | 0.2 µg/mL (≈ 0.478 µM) | 1.56 µg/mL (≈ 3.73 µM) | 1.56 µg/mL (≈ 3.73 µM) | 1.56 µg/mL (≈ 3.73 µM) | 0.2 µg/mL (≈ 0.478 µM) | 3.1 µg/mL (≈ 7.41 µM) | 0.39 µg/mL (≈ 0.932 µM) | 0.78 µg/mL (≈ 1.86 µM) | ED50 (Mus musculus [1]): 3.9 mg/kg; MIC (Mus musculus [6]): 0.1 µg/mL (≈ 0.239 µM); ED50 (Mus musculus [14]): 1.4 mg/kg |
| CN1CCN(c2cc3c(cc2F)c(=O)c(C(=O)O)cn3-c2ccc(F)cc2)CC1.Cl [DIFLOXACIN HYDROCHLORIDE] | 0.78 µg/mL | 0.2 µg/mL | 0.78 µg/mL | 0.1 µg/mL | 0.78 µg/mL | 1.56 µg/mL | 1.56 µg/mL | 0.2 µg/mL | 1.56 µg/mL | 0.2 µg/mL | 0.39 µg/mL |  |
| CN1CCN(c2nc3c(cc2F)c(=O)c(C(=O)O)cn3-c2ccc(F)cc2F)CC1 | 0.39 µg/mL (≈ 0.932 µM) | 0.39 µg/mL (≈ 0.932 µM) | 0.39 µg/mL (≈ 0.932 µM) | 0.39 µg/mL (≈ 0.932 µM) | 3.1 µg/mL (≈ 7.41 µM) | 3.1 µg/mL (≈ 7.41 µM) | 1.56 µg/mL (≈ 3.73 µM) | 0.2 µg/mL (≈ 0.478 µM) | 1.56 µg/mL (≈ 3.73 µM) | 0.2 µg/mL (≈ 0.478 µM) | 0.39 µg/mL (≈ 0.932 µM) |  |

Stronger by MIC (Acinetobacter sp.), values ahead:

| MIC (Acinetobacter sp.) | MIC (Escherichia coli) | MIC (Klebsiella aerogenes) | MIC (Klebsiella pneumoniae) | MIC (Pseudomonas aeruginosa [9]) | MIC (Pseudomonas aeruginosa [10]) | MIC (Streptococcus pyogenes) | MIC (Staphylococcus aureus [11]) | MIC (Enterococcus faecium) | MIC (Staphylococcus aureus [12]) | MIC [13] | SMILES | further results |
| --- | --- | --- | --- | --- | --- | --- | --- | --- | --- | --- | --- | --- |
| 0.2 µg/mL | 0.05 µg/mL | 0.2 µg/mL | 0.02 µg/mL | 0.39 µg/mL | 0.39 µg/mL | 0.78 µg/mL | 0.2 µg/mL | 1.56 µg/mL | 0.2 µg/mL | 0.39 µg/mL | Cl.O=C(O)c1cn(-c2ccc(F)cc2)c2cc(N3CCNCC3)c(F)cc2c1=O [SARAFLOXACIN HYDROCHLORIDE] | ED50 (Mus musculus [1]): 4.3 mg/kg; ED50 (Mus musculus [2]): 21.4 mg/kg; ED50 (Mus musculus [3]): 6.5 mg/kg; ED50 (Mus musculus [4]): 1.6 mg/kg; ED50 (Mus musculus [5]): 1.6 mg/kg; MIC (Mus musculus [6]): 0.05 µg/mL; MIC (Mus musculus [7]): 0.39 µg/mL; MIC (Mus musculus [8]): 0.12 µg/mL; ED50 (Mus musculus [14]): 0.6 mg/kg |
| 0.2 µg/mL (≈ 0.5 µM) | 0.2 µg/mL (≈ 0.5 µM) | 0.2 µg/mL (≈ 0.5 µM) | 0.1 µg/mL (≈ 0.25 µM) |  | 1.56 µg/mL (≈ 3.9 µM) | 3.1 µg/mL (≈ 7.74 µM) | 0.2 µg/mL (≈ 0.5 µM) | 3.1 µg/mL (≈ 7.74 µM) | 0.2 µg/mL (≈ 0.5 µM) | 0.39 µg/mL (≈ 0.974 µM) | CN1CCN(c2nc3c(cc2F)c(=O)c(C(=O)O)cn3-c2ccc(F)cc2)CC1 | MIC (Pseudomonas aeruginosa [15]): 1.56 µg/mL (≈ 3.9 µM) |
| 0.2 µg/mL (≈ 0.5 µM) | 0.05 µg/mL (≈ 0.125 µM) | 12.5 µg/mL (≈ 31.2 µM) | 0.02 µg/mL (≈ 0.05 µM) | 1.56 µg/mL (≈ 3.9 µM) | 1.56 µg/mL (≈ 3.9 µM) | 3.1 µg/mL (≈ 7.74 µM) | 0.39 µg/mL (≈ 0.974 µM) | 6.2 µg/mL (≈ 15.5 µM) | 0.78 µg/mL (≈ 1.95 µM) | 0.78 µg/mL (≈ 1.95 µM) | CC1CN(c2nc3c(cc2F)c(=O)c(C(=O)O)cn3-c2ccc(F)cc2)CCN1 (centres undefined) |  |
